These results are taken from ChEMBL document CHEMBL1141369, “Salinosporamides D-J from the marine actinomycete Salinispora tropica, bromosalinosporamide, and thioester derivatives are potent inhibitors of the 20S proteasome” (J Nat Prod, 2007).

Test [1] in a line: Inhibition of CT-L activity of rabbit muscle 20S proteasome. In kind it is tissue-based, Oryctolagus cuniculus, Muscle tissue. In short, it runs like this: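 Serially diluted compound added in duplicate and preincubated 5 min at 37 °C. Reaction started with Suc-LLVY-AMC at 20 µM final, fluorescence read at ex 390/em 460 nm. IC50 from sigmoidal variable-slope fit, mean ± SD of at least three independent experiments.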

In test [2] the test system is RPMI-8226. Briefly: Cytotoxicity against human RPMI 8226 cells. In kind it is cell-based. In short, it runs like this: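 Seeded at 2 × 10^4 cells/well, then serially diluted compound added in triplicate for 48 h. Growth read by resazurin reduction (fluorescence). IC50 = concentration giving 50% of maximal observed growth inhibition, from sigmoidal dose-response fit.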

SMILES strings stand for the structures.

Usually IC50 stands for the concentration that gives 50% inhibition. Lower therefore signals inhibition by little substance. Take `COC(=O)CCSC(=O)[C@]1([C@@H](O)[C@@H]2C=CCCC2)NC(=O)[C@@H]2CCO[C@@]21C`: the IC50 in test [1] was found to be 230 nM; in test [2], 7500 nM.

As for `C[C@@]12OC(=O)[C@]1(CC1C=CCCC1)NC(=O)[C@@H]2CCCl` (stereo not given in full) [SALINOSPORAMIDE J], the IC50 in test [1] is 52 nM; in test [2], 250 nM.

Turning to `COC(=O)[C@@H](CSC(=O)[C@]1([C@@H](O)[C@@H]2C=CCCC2)NC(=O)[C@H](CCCl)[C@]1(C)O)NC(C)=O`, the IC50 in test [1] is 4 nM; in test [2], 9.7 nM.

With `CC[C@H]1C(=O)N[C@](C(=O)SCCC(=O)OC)([C@@H](O)[C@@H]2C=CCCC2)[C@@]1(C)O`, the IC50 in test [1] stood at 50 nM; in test [2], 8000 nM.

Turning to `COC(=O)CCSC(=O)[C@]1([C@@H](O)[C@@H]2C=CCCC2)NC(=O)[C@H](CCCl)[C@]1(C)O`, the IC50 worked out at 9.3 nM in test [1] and 11 nM in test [2].
